Compound activity: PubChem, several laboratories
Apaf1 inhib = inhibitors of human Apaf-1 apoptosome, primary screen, biochemical, DEVD-Rh110 fluorescence, uHTS. reconstituted apoptosome caspase-3 activity. inhibition, % at 20 µM. actives 0.71% (n = 330,000). AID 489030, 2010; active means inhibition of at least 40% at 20 µM
Target sequence (O14727 whole entry, looked up): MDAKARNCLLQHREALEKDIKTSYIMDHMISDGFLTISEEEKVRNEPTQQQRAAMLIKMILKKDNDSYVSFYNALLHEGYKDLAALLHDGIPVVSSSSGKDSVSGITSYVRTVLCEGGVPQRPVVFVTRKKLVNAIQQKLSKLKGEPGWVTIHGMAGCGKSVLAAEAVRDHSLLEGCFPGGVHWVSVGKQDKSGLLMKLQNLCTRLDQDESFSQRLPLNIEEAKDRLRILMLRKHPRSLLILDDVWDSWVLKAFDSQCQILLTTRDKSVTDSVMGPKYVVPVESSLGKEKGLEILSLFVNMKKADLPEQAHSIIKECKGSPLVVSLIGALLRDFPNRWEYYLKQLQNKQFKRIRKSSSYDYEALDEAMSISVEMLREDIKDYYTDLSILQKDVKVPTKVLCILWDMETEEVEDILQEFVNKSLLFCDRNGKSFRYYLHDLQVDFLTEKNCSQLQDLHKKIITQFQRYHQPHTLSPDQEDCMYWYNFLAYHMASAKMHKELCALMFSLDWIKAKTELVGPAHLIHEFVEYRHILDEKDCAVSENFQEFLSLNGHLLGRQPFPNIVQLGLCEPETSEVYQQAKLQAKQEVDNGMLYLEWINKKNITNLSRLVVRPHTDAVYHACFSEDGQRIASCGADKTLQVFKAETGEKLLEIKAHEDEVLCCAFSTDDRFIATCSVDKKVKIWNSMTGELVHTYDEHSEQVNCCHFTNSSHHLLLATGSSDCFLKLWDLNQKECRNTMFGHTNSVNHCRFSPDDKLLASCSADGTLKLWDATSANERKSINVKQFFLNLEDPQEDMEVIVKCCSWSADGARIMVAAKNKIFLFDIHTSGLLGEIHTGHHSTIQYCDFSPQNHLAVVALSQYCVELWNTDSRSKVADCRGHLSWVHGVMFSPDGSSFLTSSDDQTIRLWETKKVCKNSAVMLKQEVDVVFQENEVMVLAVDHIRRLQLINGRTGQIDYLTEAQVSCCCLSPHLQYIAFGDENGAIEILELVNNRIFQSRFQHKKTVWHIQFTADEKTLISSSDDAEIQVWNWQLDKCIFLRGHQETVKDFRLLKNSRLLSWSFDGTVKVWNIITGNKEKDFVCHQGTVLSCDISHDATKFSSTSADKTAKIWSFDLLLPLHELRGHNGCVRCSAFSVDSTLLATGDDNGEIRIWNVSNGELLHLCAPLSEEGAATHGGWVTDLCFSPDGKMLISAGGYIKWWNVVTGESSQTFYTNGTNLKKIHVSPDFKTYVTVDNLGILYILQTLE
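Material: cell-free apoptosome with Apaf-1, procaspase-3 and caspase-9; Buffer or medium: Hepes pH 7.5 with detergent and BSA; Reagent: cytochrome c trigger plus (Z-DEVD)2-Rh110 caspase-3 substrate; Times: compound with Apaf-1, dATP, procaspase-3 30 min, then 50 min reaction, room temperature; Technique: Rh110 fluorescence intensity.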
PP5 inh = PP5 phosphatase inhibitors, primary screen, biochemical, fluorescence | Serine/threonine-protein phosphatase 5 (Homo sapiens), P53041 | purified PP5c, OMFP substrate fluorescence | inhibition, % at 6.7 µM | actives 0.18% (n = 320,000);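 active means inhibition above the campaign's mean inhibition across all tested compounds plus 3 SD, cut at about 9.5% in these data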
PP1 counter = PP1-alpha phosphatase inhibitors, primary screen, counter-screen for PP5 inhibitor project, biochemical, fluorescence, OMFP substrate, single point; Serine/threonine-protein phosphatase PP1-alpha catalytic subunit (Homo sapiens), P62136; purified PP1alpha; inhibition, % at 6.7 µM; actives 0.9% (n = 320,000);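 active means inhibition above the mean inhibition of all tested compounds plus 3 SD, computed separately for each screening campaign, cut at about 15% in these data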
TDP2 absorb = human TDP2 enzyme inhibitors, primary screen, biochemical, epi absorbance, recombinant enzyme; Tyrosyl-DNA phosphodiesterase 2 (Homo sapiens), O95551; inhibition, % at 12.8 µM; actives 0.34% (n = 370,000); T5PNP hydrolysis, p-nitrophenol absorbance 415 nm;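 active means inhibition above the mean of all tested compounds plus 3 SD, set per campaign, cut at about 25% in these data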
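Material: recombinant human TDP2; quantity: TDP2 enzyme at 120 nM final; medium: Tris-HCl pH 7.5 with MgCl2; compound: single concentration, 12.8 µM nominal, with 1% DMSO; incubation: 2 h enzyme incubation at 37 °C; signal: epi absorbance; measure: percent inhibition; benchmarks: high control without enzyme, low control DMSO plus TDP2; repeats: singlicate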
GSTO1 inh = inhibitors of recombinant GSTO1, primary screen, counter-screen for RBBP9 inhibitor project, biochemical, fluorescence polarization; activity-based probe fluorescence polarization; inhibition, % at 5.96 µM; actives 1.1% (n = 300,000);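 active means inhibition above the campaign mean inhibition plus 3 SD, cut at about 35% in these data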
PP1 inh confirm = PP1 phosphatase inhibitors, confirmation, biochemical, fluorescence, OMFP substrate, triplicate; inhibition, % at 6.7 µM; purified PP1alpha; actives 52% (n = 1,900); shares compounds with PP1 counter;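 active means mean PP1 inhibition above a set limit taken from the earlier primary screen, cut at about 15% in these data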
PP5 inh counter = PP5 phosphatase inhibition by PP1 hits, confirmation, counter-screen for PP1 inhibitor project, biochemical, fluorescence, triplicate | shares compounds with PP1 counter | actives 4% (n = 1,900) | AID 2360, 2010 | purified PP5c, OMFP fluorescence | inhibition, % at 6.7 µM;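 active means mean PP5 inhibition over triplicate wells above about 9.5% taken from the earlier PP1 screen, limit read from the data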
Numbers stand for hits; n = inactive; x = no result given. Rows were chosen to be rich in hits. Some 2.1% of all compounds tested hit in one or more screens of this group.

SMILES	Apaf1 inhib	PP5 inh	PP1 counter	TDP2 absorb	GSTO1 inh	PP1 inh confirm	PP5 inh counter
Cc1cccc(C)c1Nc1c(-c2ccccn2)nc2ccccn12	n	n	28.1	n	n	n	n
COC(=O)[C@]12C[C@H](CC(=O)N3CCC(c4ccccc4)CC3)C(=O)N(CCC3=CCCCC3)C1=C[C@H](C(C)C)O[C@@H]2C1CC1	x	x	x	n	x	x	x
COC(=O)[C@H](CC(C)C)N(Cc1cn(CC2CCCCC2)nn1)S(=O)(=O)c1ccccc1Br	x	x	x	n	x	x	x
O=C(O)C1Nc2c(Cl)cc(Cl)cc2C2C=CCC12 (centres undefined)	x	n	23.7	x	n	n	n
Cc1c(C(=O)OCC(=O)Nc2ccccc2OC(F)F)cccc1[N+](=O)[O-]	n	n	23	n	n	n	n
CC1=C(C(=O)Nc2ccccc2C)C2(CCCC2)C(C(N)=O)C(=O)N1 (centres undefined)	n	n	26.1	n	n	n	n
c1ccc(N(c2ccccc2)c2nc(-n3ccnc3)nc(-n3ccnc3)n2)cc1	n	n	50	n	n	50	n
Oc1c(Cl)c(Cl)c2ncccc2c1Cl	x	x	x	n	x	x	x
CN(C)c1ccc(NC(=S)OC2CCC23CCC(c2ccccc2)CC3)cc1 (centres undefined)	x	x	x	n	x	x	x
CCCCCCCCCCCCCCCC[n+]1cccc2ccccc21	91.1	n	52.2	n	n	37.5	n
O=C(CSc1nnc(-c2ccccc2)n1-c1ccccc1)NN=Cc1ccc(-c2ccccc2)cc1	x	x	x	n	x	x	x
c1ccc(N2CCN(c3nc(-c4ccccn4)nc4ccccc34)CC2)cc1	n	n	63.8	n	n	45.5	n
CNS(=O)(=O)c1cccc(C(=O)OCC(=O)NC(C)CCc2ccccc2)c1 (centres undefined)	n	n	n	n	n	x	x
O=C1/C(=C\c2ccccc2)SC(=S)N1CCC(=O)N1CCCCC1CCO (centres undefined)	n	n	n	n	n	x	x
O=C(Nc1cccc(F)c1)OCCCN1CCC2(CCC(c3ccccc3)CC2)C1 (centres undefined)	x	x	x	n	x	x	x
COC(=O)[C@]12C[C@H](CC(=O)N3CCOCC3)C(=O)N(CCC3=CCCCC3)C1=C[C@H](C(C)C)O[C@@H]2C1CC1	x	x	x	n	x	x	x
CC(C)(C)c1cc(NCCCn2ccnc2)n2ncc(-c3ccc(Cl)cc3)c2n1	n	10	38	n	n	39	n
CCC(C)Sc1nc(O)cc(=O)[nH]1 (centres undefined)	n	n	n	n	n	x	x
O=C(Cc1ccccc1)N/N=C/c1ccccc1OCc1ccc(Cl)cc1	n	n	21	n	n	n	n
CCOc1ccc(N=Nc2c(=O)[nH]n3c(=O)c4c([nH]c23)CCCC4)cc1	n	n	n	n	n	x	x
COc1cccc(/C=N/NC(=O)c2ccc(=O)[nH]n2)c1O	n	n	n	n	n	x	x
O=c1cc(-c2c(O)c3ccccc3n(Cc3ccccc3)c2=O)[nH][nH]1	n	n	29	n	36	n	n
CCN(CC)C(=O)c1ncn2c1C(=O)N[C@H](C)C2	x	x	x	n	x	x	x
O=C(O)c1ccc(C#Cc2cccc(F)c2)cn1	x	x	x	n	x	x	x
COc1cccc(N=Nc2ccc3cccnc3c2O)c1	n	n	31	n	n	25	n
SMILES	Apaf1 inhib	PP5 inh	PP1 counter	TDP2 absorb	GSTO1 inh	PP1 inh confirm	PP5 inh counter
CC(=O)N1CCN(C(=O)CSc2nc3cccnc3n2C)CC1	x	x	x	n	x	x	x
COc1ccc(CNc2nc(NCc3ccc(OC)cc3)c3[nH]cnc3n2)cc1	n	n	18	n	n	n	11
COC(=O)c1sc(NC(=O)COc2cccnc2[N+](=O)[O-])c(C(=O)OC)c1C	n	n	27	n	x	n	n
N#CCC[C@@H]1CC[C@]2(CCCN(Cc3ccc(Cl)cc3)C2)O1	x	x	x	n	x	x	x
Cc1sc2nc(COC(=O)c3cccc(S(=O)(=O)N(C)c4ccccc4)c3)[nH]c(=O)c2c1C	n	n	20.9	n	n	25.4	n
CCCCCCCCC[n+]1cccc2c3ccccc3ccc21	n	n	19.2	x	n	n	n
O=C(NC1=NC2(C=C3CCCCC3n3c(=O)n(-c4ccccc4)c(=O)n32)CN1CC1CC1)c1ccccc1 (centres undefined)	x	x	x	n	x	x	x
CCC[C@H]1[C@@H](NC(=O)c2ccc(N(C)C)cc2)CC[C@@]23CCCN2C(=O)CCC[C@@H]13	x	x	x	n	x	x	x
O=C(CSc1nc(O)cc(=O)[nH]1)N1c2ccccc2CCc2ccccc21	n	n	28	n	n	n	n
O=C(Nc1ccc(NC(=O)c2sc3ccccc3c2Cl)cc1Cl)c1ccco1	n	n	19.9	n	n	28.3	n
Cc1ccc(Cl)cc1NC(=O)C1C2CCC(O2)C1C(=O)O (centres undefined)	n	56	52	n	n	n	16
Cc1ccccc1/C=N/Nc1ccnc2cc(Cl)ccc12	x	n	n	n	n	x	x
O=C(N/N=C/c1ccncc1)c1cccc(S(=O)(=O)Nc2ccc(Cl)cc2)c1	n	n	21	n	n	n	n
O=C(/C=C(\Nc1cccc(Cl)c1)c1ccccc1)c1ccccc1	x	x	x	n	x	x	x
CCCCCCSc1cc(-c2nc3ccc(C)cn3c2NCc2ccccc2)ccc1OC	n	n	21	n	n	n	n
CC(C)C[C@H]1CNC(=O)C(=O)N1C[C@H]1CCCN1C[C@H](CC(C)C)N1C[C@H](Cc2ccccc2)N(CC2CCCCC2)C(=O)C1=O	x	x	x	n	x	x	x
CCOC(=O)c1ccc(-n2c(O)c(/C=N/NC(=O)C3COc4ccccc4O3)c3ccccc3c2=O)cc1 (centres undefined)	n	n	30.9	n	n	32.7	n
CCCN(CCC)S(=O)(=O)c1ccc(C(=O)Nc2nnc(COC)o2)cc1	n	n	n	n	n	x	x
COc1ccc(N2Cc3ccc(C(=O)N/N=C\c4ccc(O)cc4O)cc3C2)cc1	n	n	19	x	n	n	n
CCOc1ccccc1OCC(=O)Nc1nc2ccccc2[nH]1	n	n	n	n	n	x	x
C=CCOc1ccc(/C=C2\SC(=S)N(NS(=O)(=O)c3ccc(C)cc3)C2=O)cc1	n	n	24.8	n	n	17.3	n
